Activity calls are given as the source filed them. The calls are words filed in the database; no cut-off is given here.
Key:
[1] = Cytotoxicity against HEL assessed as minimum cytotoxic concentration required to cause microscopically detectable alteration in cell morphology; format: cell-based; conditions: human, HEL cells
Human betaherpesvirus 5 [2] = experiment: Antiviral actiivty against Human herpesvirus 5 Davis infected in HEL assessed as reduction of virus-induced plaque formation; format: functional, organism-based; conditions: Human betaherpesvirus 5, Davis
In short: (§1)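 HCMV strains AD-169 and Davis were tested on confluent human embryonic lung fibroblast monolayers infected with 100 PFU in the presence of serial compound concentrations. Plaques were counted once formation was complete in untreated infected controls. EC50 is the concentration that cuts plaque formation by 50%.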

HEL = experiment: Cytotoxicity against HEL; format: cell-based; conditions: human
Human betaherpesvirus 5 [3] = experiment: Antiviral actiivty against Human herpesvirus 5 AD169 infected in HEL assessed as reduction of virus-induced plaque formation; format: functional, organism-based; conditions: Human betaherpesvirus 5, AD169; in short: as §1
Sindbis virus = experiment: Antiviral activity against Sindbis virus; format: functional, organism-based
In short: (§2)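 Confluent HEL, Vero, HeLa or MDCK cell cultures were inoculated with 100 CCID50 of virus alongside varying compound concentrations. Cytopathicity was scored when it reached completion in untreated virus controls. EC50 is the concentration that reduces virus-induced cytopathogenicity by 50%.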

Feline coronavirus = experiment: Antiviral activity against Feline coronavirus; format: functional, organism-based
Influenza A virus [4] = experiment: Antiviral activity against Influenza virus A virus H3N2; format: functional, organism-based
In short: (§3)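 The assay was a cell-based cytopathicity inhibition test on confluent monolayers with serial compound dilutions. EC50 was the concentration that reduced virus-induced cytopathicity by 50%.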

Vaccinia virus = experiment: Antiviral activity against Vaccinia virus Lederle; format: functional, organism-based; conditions: Orthopoxvirus vaccinia
Human alphaherpesvirus 3 [5] = experiment: Antiviral activity against Varicella-zoster virus YS; format: functional, organism-based
In short: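 VZV was assayed by plaque formation. Confluent cell cultures received 10 or 100 PFU with varying compound concentrations, and plaques were recorded once complete in untreated infected controls. EC50 is the concentration that reduces plaque formation by 50%.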

[6] = tested on: Human immunodeficiency virus 1; experiment: Antiviral activity against HIV1 3B infected in human CEM cells assessed as inhibition of virus-induced giant cell formation after 4 to 5 days; format: functional, organism-based; conditions: CCRF-CEM
In short: (§4)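 CEM cells at about 3 × 10^5 cells/mL were infected with 100 CCID50 of HIV per mL, with compound dilutions present. They were incubated 4–5 days at 37 °C in humidified CO2, and syncytia were scored microscopically. EC50 is the concentration that inhibits giant cell formation by 50%.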

Human respirovirus 3 = experiment: Antiviral activity against Parainfluenza virus 3; format: functional, organism-based; in short: as §2
Human alphaherpesvirus 2 [7] = experiment: Antiviral activity against Herpes simplex virus type 2 Lyons; format: functional, organism-based; in short: as §2
Influenza A virus [8] = experiment: Antiviral activity against Influenza virus A virus H1N1; format: functional, organism-based; in short: as §3
Human alphaherpesvirus 3 [9] = experiment: Antiviral activity against Varicella-zoster virus OKA; format: functional; conditions: strain Oka vaccine
In short: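 Confluent cell monolayers were infected with 10 or 100 PFU of VZV in the presence of serial compound dilutions. Plaque formation was recorded once untreated infected controls reached completion. EC50 was the concentration that reduced plaque formation by 50%.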

Human alphaherpesvirus 2 [10] = experiment: Antiviral activity against Herpes simplex virus type 2 G; format: functional, organism-based; conditions: strain G; in short: as §2
Influenza B virus = experiment: Antiviral activity against Influenza B virus; format: functional, organism-based; in short: as §3
Punta Toro virus = experiment: Antiviral activity against Punta Toro virus; format: functional, organism-based; in short: as §2
Human alphaherpesvirus 1 [11] = experiment: Antiviral activity against Herpes simplex virus type 1 KOS; format: functional, organism-based; in short: as §2
[12] = tested on: Human immunodeficiency virus 2; experiment: Antiviral activity against HIV2 ROD infected in human CEM cells assessed as inhibition of virus-induced giant cell formation after 4 to 5 days; format: functional, organism-based; conditions: ISOLATE ROD, CCRF-CEM; in short: as §4
[13] = tested on: Respiratory syncytial virus; experiment: Antiviral activity against Respiratory syncytial virus Long; format: functional, organism-based; in short: as §2
Coxsackievirus B4 = experiment: Antiviral activity against Coxsackie B4 virus; format: functional, organism-based; in short: as §2
[14] = tested on: Mammalian orthoreovirus 1; experiment: Antiviral activity against Reovirus-1; format: functional, organism-based; in short: as §2
[15] = tested on: Vesicular stomatitis virus; experiment: Antiviral activity against Vesicular stomatitis virus; format: functional, organism-based
Human alphaherpesvirus 1 [16] = experiment: Antiviral activity against thymidine kinase deficient acyclovir-resistant Herpes simplex virus type 1 KOS; format: functional, organism-based

Row | Compound | MCC [1] [µM] | EC50 (Human betaherpesvirus 5 [2]) [µM] | EC50 (Human betaherpesvirus 5 [3]) [µM] | Activity (Sindbis virus) | Activity (Feline coronavirus) | Activity (Influenza A virus [4]) | Activity (Vaccinia virus) | Activity (Human alphaherpesvirus 3 [5]) | Activity [6] | Activity (Human respirovirus 3) | Activity (Human alphaherpesvirus 2 [7]) | Activity (Influenza A virus [8]) | Activity (Human alphaherpesvirus 3 [9]) | Activity (Human alphaherpesvirus 2 [10]) | Activity (Influenza B virus) | Activity (Punta Toro virus) | Activity (Human alphaherpesvirus 1 [11]) | Activity [12] | Activity [13] | Activity (Coxsackievirus B4) | also measured
1 | Nc1ccn(C[C@@H](CO)OCP(=O)(O)O)c(=O)n1 [CIDOFOVIR] | 317 | 1.1 | 1.3 |  |  |  |  |  |  |  |  |  |  |  |  |  |  |  |  |  | CC50 (HEL): 161 µM
2 | N#Cc1ccc(OCCCCCn2ccc(=O)[nH]c2=O)cc1 | 100 | 5.5 | 8.9 | inactive | inactive | inactive | inactive | inactive | inactive | inactive | inactive | inactive | inactive | inactive | inactive | inactive | inactive | inactive | inactive | inactive | CC50 (HEL): 100 µM; Activity [14]: inactive; Activity [15]: inactive; Activity (Human alphaherpesvirus 1 [16]): inactive
3 | CC(C)(C)c1ccc(OCCCCCn2ccc(=O)[nH]c2=O)cc1 | 100 | 12 | 14 | inactive | inactive | inactive | inactive | inactive | inactive | inactive | inactive | inactive | inactive | inactive | inactive | inactive | inactive | inactive | inactive | inactive | CC50 (HEL): 40 µM; Activity [14]: inactive; Activity [15]: inactive; Activity (Human alphaherpesvirus 1 [16]): inactive
4 | Nc1ccc(OCCCCCn2ccc(=O)[nH]c2=O)cc1 | > 100 | 55 | 55 | inactive | inactive | inactive | inactive | inactive | inactive | inactive | inactive | inactive | inactive | inactive | inactive | inactive | inactive | inactive | inactive | inactive | CC50 (HEL): > 100 µM; Activity [14]: inactive; Activity [15]: inactive; Activity (Human alphaherpesvirus 1 [16]): inactive
5 | O=c1ccn(CCCCCOc2ccc(Cl)cc2)c(=O)[nH]1 | > 100 | > 100 | > 100 | inactive | inactive | inactive | inactive | inactive | inactive | inactive | inactive | inactive | inactive | inactive | inactive | inactive | inactive | inactive | inactive | inactive | Activity [14]: inactive; Activity [15]: inactive; Activity (Human alphaherpesvirus 1 [16]): inactive
6 | O=c1ccn(CCCCOc2ccc(Br)cc2)c(=O)[nH]1 | 100 | > 20 | > 20 | inactive | inactive | inactive | inactive | inactive | inactive | inactive | inactive | inactive | inactive | inactive | inactive | inactive | inactive | inactive | inactive | inactive | Activity [14]: inactive; Activity [15]: inactive; Activity (Human alphaherpesvirus 1 [16]): inactive
7 | O=c1ccn(CCCCCCOc2ccc(Br)cc2)c(=O)[nH]1 | 20 | > 4 | > 4 | inactive | inactive | inactive | inactive | inactive | inactive | inactive | inactive | inactive | inactive | inactive | inactive | inactive | inactive | inactive | inactive | inactive | Activity [14]: inactive; Activity [15]: inactive; Activity (Human alphaherpesvirus 1 [16]): inactive
8 | O=C(O)c1ccc(OCCCCCn2ccc(=O)[nH]c2=O)cc1 | > 100 | > 100 | > 100 | inactive | inactive | inactive | inactive | inactive | inactive | inactive | inactive | inactive | inactive | inactive | inactive | inactive | inactive | inactive | inactive | inactive | Activity [14]: inactive; Activity [15]: inactive; Activity (Human alphaherpesvirus 1 [16]): inactive
9 | O=c1ccn(CCCOc2ccc(Br)cc2)c(=O)[nH]1 | > 100 | > 100 | > 100 | inactive | inactive | inactive | inactive | inactive | inactive | inactive | inactive | inactive | inactive | inactive | inactive | inactive | inactive | inactive | inactive | inactive | Activity [14]: inactive; Activity [15]: inactive; Activity (Human alphaherpesvirus 1 [16]): inactive
10 | O=c1ccn(CCCCCOc2ccc([N+](=O)[O-])cc2)c(=O)[nH]1 | 20 | > 4 | > 4 | inactive | inactive | inactive | inactive | inactive | inactive | inactive | inactive | inactive | inactive | inactive | inactive | inactive | inactive | inactive | inactive | inactive | Activity [14]: inactive; Activity [15]: inactive; Activity (Human alphaherpesvirus 1 [16]): inactive
11 | O=c1ccn(CCCCCOc2ccc(-c3ccccc3)cc2)c(=O)[nH]1 | 100 | 54 | > 20 | inactive | inactive | inactive | inactive | inactive | inactive | inactive | inactive | inactive | inactive | inactive | inactive | inactive | inactive | inactive | inactive | inactive | Activity [14]: inactive; Activity [15]: inactive; Activity (Human alphaherpesvirus 1 [16]): inactive
12 | Nc1nc(O)c2ncn(COC(CO)CO)c2n1 [GANCICLOVIR] | 394 | 8.3 |  |  |  |  |  |  |  |  |  |  |  |  |  |  |  |  |  |  | CC50 (HEL): 200 µM
